Many of the other results were omitted from the sample, so hits are more common in it than they were.
bCat KO growth: beta-catenin-lacking colon tumor cell growth suppression; HCT116 beta-catenin knockout viability, CellTiter-Glo, 60 h; stronger effect = lower value; viability, % at 10 µM; 1.5% of 140,000 active;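 active = viability at or under a set limit, the compound median less 4 SD, cut at about 6% in these data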;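 note: 0% = Hyamine 1622 control at 20 µM and 100% = untreated cell control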
H69AR growth 86K: growth inhibitors of human H69AR lung tumor cells. H69AR lung tumor viability, ATP luminescence, 72 h; stronger effect = lower value. 6% of 85,000 active. AID 598. viability, % at 10 µM;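 active = viability at or below 40%; inactive = viability above 40%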;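 note: multidrug resistant small cell line overexpressing MRP-1 efflux transporter; 100% = mean luminescence of untreated control wells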
Phagocyt inh: blocks phagocytosis by macrophages. inhibition, % at 5 µM. AID 1029. J774A.1 macrophage IgG-bead phagocytosis, imaging. 0.07% of 110,000 active;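 active = inhibition above the mean of the plate negative controls plus 5 SD, cut at about 13% in these data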;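 note: phagocytic index as fraction of beads internalized from green versus red external bead signal; plate controls were DMSO negative control for no effect and cytochalasin-D positive control for full effect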
Fibroblast inh: blocks proliferation of human lung fibroblasts | LL 47 human lung fibroblast viability, ATP luminescence; stronger effect = lower value | viability, % at 10 µM | 1.1% of 85,000 active | AID 719;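 active = viability at or below 50% in the single dose screen; inactive = viability above 50%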;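 note: compound exposure lasted 72 h before the ATP readout; 100% = median luminescence of untreated cell-only wells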
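Assay system: human lung fibroblast line LL 47, low passage. Input: 1,150 fibroblasts seeded per well. Times: overnight cell rest, 72 h compound treatment at 37 °C. Evaluation: % viability of median cell-only signal. Technique: luminescent ATP detection, CellTiter-Glo. Control set: cell-only wells, no compound.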
HCT116 PTEN-null: growth suppressors of cells with PTEN tumor suppressor deletion; HCT116 PTEN-null viability, CellTiter-Glo, 60 h; stronger effect = lower value; viability, % at 10 µM; 1.2% of 140,000 active; AID 827;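 active = viability at or below a set limit, 4 SD under the median of all tested compounds, cut at about 3.7% in these data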;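 note: PTEN knockout HCT116 line with beta catenin targeted HCT116 as companion control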
HUVEC prolif 384: blocks proliferation of human endothelial cells. HUVEC proliferation, CellTiter-Glo luminescence, 72 h; stronger effect = lower value. viability, % at 10 µM (by protocol). 1.1% of 86,000 active;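 active = viability at or below 30%; inactive = viability above 30%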;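 note: 100% = median luminescence of DMSO-only cell control wells on each plate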
Numbers without * were called inactive; . = not tested or not shown.

SMILES	bCat KO growth	H69AR growth 86K	Phagocyt inh	Fibroblast inh	HCT116 PTEN-null	HUVEC prolif 384
COc1cc(-c2nnc3n2N=C(c2ccccc2)CS3)cc(OC)c1OC	13.3	19.5*	1.7	51.8	10.2	49.5
N#CCCS(=O)(=O)c1nnnn1-c1ccccc1	.	0.4*	-0.5	66.7	.	57.6
Cc1ccc(N2C(N)=C(C#N)C(c3cccnc3)C3=C2CCCC3=O)cc1 (centres undefined)	85.8	29.6*	-4.4	93.3	92.2	89.6
O=S(=O)(Nc1ccc2c(c1)OCCO2)c1cccc2cccnc12	70.4	89.0	-3.0	96.2	70.1	98.2
Cc1cccc(C(=O)NCc2nnc3c4ccccc4c(-c4ccccc4)nn23)c1	70.8	.	.	.	66.1	.
Cc1ccccc1NC(=O)c1c(O)c2cccc3c2n(c1=O)CC3	.	66.5	-0.7	98.5	.	103.6
N#Cc1c(N)n(C2CCCCC2)c2nc3ccccc3nc12	87.0	34.6*	-1.3	68.9	74.3	69.5
C=CCOC(=O)C1=C(C)OC(N)=C(C#N)C1c1c(C)nn(-c2ccccc2)c1Cl (centres undefined)	113.0	28.7*	-0.1	90.8	98.2	84.5
CN1CCN(C2=Cc3ccc(Cl)cc3Sc3ccc(F)cc32)CC1	10.1	21.2*	.	94.1	6.5	3.8*
O=C(CCSc1nnc(-c2ccncc2)o1)Nc1cccc2ccccc12	74.6	36.9*	.	88.3	73.4	90.2
CCOC(=O)/C(C#N)=C1/C=CN(c2ccccc2)C=N1	97.2	39.1*	-0.5	103.1	94.6	97.8
O=C(OCC1OC(n2cnc3c(N(C(=O)c4ccccc4)C(=O)c4ccccc4)ncnc32)C(O)C1F)c1ccccc1 (centres undefined)	78.0	2.7*	-0.7	105.1	82.1	84.3
Cc1ccccc1-c1nc(CN2CCC(C(=O)NCCC3=CCCCC3)CC2)c(C)o1	2.4*	28.2*	-2.5	76.2	2.4*	4.8*
CCC(=O)N1c2ccc(S(=O)(=O)CCC(=O)NC3CCCC3)cc2CC1C (centres undefined)	88.4	93.4	.	103.2	95.6	88.8
NC(=O)c1ncc(C(F)(F)F)cc1Oc1ccc(C(F)(F)F)cc1	103.0	110.3	-1.7	105.9	93.0	96.7
COc1ccc(C(=O)Nc2nc3ccccc3[nH]2)cc1OC	91.8	66.6	.	107.3	98.2	101.0
Cc1ccc(C(=O)NCC(=O)OC(C)C(=O)NCCC2=CCCCC2)cc1C (centres undefined)	87.8	.	-7.6	.	85.8	.
CCOC(=O)c1cnc(SCc2nc(N)nc(Nc3ccc(C)cc3)n2)nc1N	43.4	35.2*	-0.8	75.9	41.4	96.8
COc1ccc(NC(=O)C2CC(=O)N(C)C(=Nc3ccc4c(c3)OCO4)S2)cc1 (centres undefined)	71.0	30.0*	.	88.0	48.7	72.3
O=S(=O)(NCC(c1cccnc1)N1CCN(c2ccccc2)CC1)c1cc(F)ccc1F (centres undefined)	93.8	90.8	-0.6	104.0	104.1	94.9
O=C(/C(C=Nc1ccc(Br)cc1)=C(/O)c1ccco1)C(F)(F)F	84.0	.	-2.1	.	90.0	.
O=c1c2cc3c(cc2[nH]c(=S)n1Cc1ccco1)OCO3	88.7	76.9	1.0	95.1	93.6	91.7
COc1cc(S(=O)(=O)N2CCN=C2c2ccccc2)ccc1F	36.0	23.1*	-0.7	92.4	27.2	65.5
Cc1c(C(=O)NCCCN2CCCC2=O)oc2ccc(S(=O)(=O)N3CCOCC3)cc12	93.6	88.5	-2.0	101.8	94.7	96.4
Cc1nnc2sc(-c3ccc(NC(=O)c4ccc(-c5ccc(Br)cc5)o4)cc3)nn12	.	20.8*	.	67.3	.	71.6
SMILES	bCat KO growth	H69AR growth 86K	Phagocyt inh	Fibroblast inh	HCT116 PTEN-null	HUVEC prolif 384
Cc1ccc(-c2nsc3c(N4CCN(C(=O)c5ccco5)CC4)ncnc23)cc1	.	80.9	-0.2	99.5	.	94.5
CC(=O)Nc1ccccc1/C=C/c1ccc2c(C)cc(C)c(O)c2n1	11.8	.	-1.2	.	3.3*	.
CCOc1ccc(N(CC(=O)Nc2cccc(Cl)c2)S(=O)(=O)c2c(C)noc2C)cc1	28.3	30.1*	-0.1	73.3	22.8	80.3
CSC(=Nc1ccc(Cl)cc1)N[n+]1ccccc1	91.9	.	-2.3	.	88.5	.
O=C(c1cc(-c2cccc(O)c2)on1)N1CCN(C(c2ccccc2)c2ccccc2)CC1	42.9	5.2*	-1.2	84.5	41.2	79.7
COCc1cc(C)nc(SCC(=O)N2CCC(C)CC2)c1C#N	108.4	71.9	0.7	100.1	105.9	92.5
Cc1nn(Cc2ccc(F)cc2)c(Cl)c1/C=N/NC(=O)c1cccnc1	98.8	.	-0.9	.	99.2	.
COC(=O)C1=C(C)N(c2ccc(C(=O)OC)cc2)C(=O)C1	82.5	103.9	3.4	102.5	77.0	105.4
CCOc1cc(NC(=S)NCCCN2CCOCC2)c(OCC)cc1NC(=O)C1CC1	101.0	.	-12.4	.	107.3	.
COc1cc(OC)cc(C(=O)Nc2nc3ccccc3[nH]2)c1	48.1	30.1*	0.1	74.1	52.5	76.9
O=C(Nc1ccccc1)c1nn(-c2ccccc2)c(=O)cc1C(F)(F)F	68.9	.	-1.5	.	30.2	.
Cc1ccc(-c2nn3c(C)nnc3s2)cc1NC(=O)c1ccc(-c2ccc(Cl)cc2Cl)o1	2.3*	104.4	-0.7	6.5*	3.2*	6.5*
CCn1ncc(/C=N/NC(=O)c2cc(Cl)ccc2OC)c1C	92.2	.	-1.7	.	97.9	.
O=C(Nc1ccccc1-c1ccccc1NC(=O)c1ccco1)c1ccco1	97.3	39.8*	.	101.8	93.2	89.9
Cc1nc2nc(C)c(CCC(=O)NC(C)c3ccc4c(c3)OCCO4)c(C)n2n1 (centres undefined)	96.4	97.1	.	103.3	103.4	103.1
COc1ccc(/C=C(/NC(=O)c2ccccc2)C(=O)NC2CCS(=O)(=O)C2)cc1 (centres undefined)	94.5	.	-4.1	.	98.2	.
CCOc1ccc(-c2nnn(CC(=O)Nc3cc(OC)ccc3OC)n2)cc1OCC	107.8	97.2	.	94.0	94.1	61.8
COC(=O)c1cc(OC)c(OC)cc1NC(=O)Cn1nnc(-c2ccccc2Cl)n1	78.3	34.8*	-1.8	93.3	83.5	57.9
COC(=O)c1cc(Br)c(=O)n(Cc2cccnc2)c1	100.4	94.9	-0.3	88.5	104.1	83.4
CCn1c(=O)c(=O)[nH]c2cc(C(=O)N3CCN(c4ccccc4F)CC3)ccc21	105.4	79.4	-1.3	108.9	92.0	103.6
COc1ccc(Cl)cc1NC(=O)Cn1c(=O)n2nc(C)nc2c2ccccc21	93.3	0.9*	0.1	102.7	87.6	93.5
Cc1nn(-c2ccc(F)cc2)c(C)c1NS(=O)(=O)c1ccc(Cl)cc1	80.3	75.0	2.6	87.5	83.9	29.7*
Cc1ccc(C(C)C)c(OCC(=O)Nc2ccc3c(c2)nc(CN2CCCC2)n3C)c1	3.4*	80.7	-0.3	90.8	2.5*	25.3*
Cc1ccc(-n2nnnc2Sc2ccc(S(=O)(=O)NCCN(C)C)cc2[N+](=O)[O-])cc1	1.7*	.	-5.7	.	1.6*	.

Bioassay records from PubChem BioAssay.
